# Measured values as given in publication PMC10620946 (Journal of medicinal chemistry, 2021).
# Experiments:
# P-RNase L21-732 = assay: STD-NMR binding; parameters: species or system porcine; settings: for STD-NMR signal (binding to P-RNase L): 10 μM P-RNase L21-732, 400 μM fragment; for STD-NMR binding to RNase L dimer: 2-5A in molar excess to RNase L; for STD-NMR binding with ATP/MgCl2: ATP/MgCl2 or mixture of 2-5A and ATP/MgCl2 in molar excess to RNase L; for STD-NMR binding to monomeric RNase L: absence of 2-5A
# H-RNase L = target: T1, H-RNase L (Homo sapiens, UniProt Q05823); assay: RNase L mediated rRNA cleavage in intact A549 cells; format: cell-based; settings: 3-100 μM inhibitor, 4 h, then 20 μM trimeric 2-5A 2 h
# T1 sequence (Q05823 1-741): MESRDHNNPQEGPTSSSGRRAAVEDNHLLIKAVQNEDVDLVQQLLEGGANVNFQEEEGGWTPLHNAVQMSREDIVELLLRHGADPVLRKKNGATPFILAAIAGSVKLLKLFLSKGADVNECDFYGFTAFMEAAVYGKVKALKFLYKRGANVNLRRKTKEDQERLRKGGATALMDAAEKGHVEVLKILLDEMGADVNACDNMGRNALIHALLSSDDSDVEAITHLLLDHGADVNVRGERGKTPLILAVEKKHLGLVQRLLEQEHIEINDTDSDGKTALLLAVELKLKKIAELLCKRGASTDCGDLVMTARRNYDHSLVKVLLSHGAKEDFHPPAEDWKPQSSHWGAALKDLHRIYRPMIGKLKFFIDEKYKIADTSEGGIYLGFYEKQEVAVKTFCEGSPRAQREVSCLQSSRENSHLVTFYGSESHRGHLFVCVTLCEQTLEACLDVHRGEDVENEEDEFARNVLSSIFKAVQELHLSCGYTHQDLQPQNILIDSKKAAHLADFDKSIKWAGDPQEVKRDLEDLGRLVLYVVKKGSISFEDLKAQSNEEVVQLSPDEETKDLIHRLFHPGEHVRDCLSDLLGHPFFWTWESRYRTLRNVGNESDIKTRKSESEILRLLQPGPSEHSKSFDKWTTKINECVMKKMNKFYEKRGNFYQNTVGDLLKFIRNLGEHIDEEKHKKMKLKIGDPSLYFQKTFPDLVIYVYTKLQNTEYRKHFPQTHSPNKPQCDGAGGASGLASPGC
# P-RNase L = assay: RNase L oligomerization assay; format: biochemical, porcine; settings: 40 μM compound, 2-5A up to 2 μM
# In short: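 Full-length porcine RNase L (0.8 μM) with 5 mM MgCl₂, preincubated ±test compound 15 min on ice. 2-5A then added for a further 15 min on ice. Cross-linked with DMS (120 mg/mL stock in 0.4 M triethanolamine-HCl, pH 8.5) 1 h at room temperature. Denatured in SDS/β-mercaptoethanol loading buffer at 95 °C for 5 min. Resolved by 4-12% gradient SDS-PAGE with Coomassie G-250 stain and imaged.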
# [1] = target: T2, human RNase L (H-RNase L) (Homo sapiens, UniProt Q05823); assay: FRET based enzyme assay of RNA substrate cleavage, H-RNase L; format: biochemical; settings: for IC50 against RNase L, in words: in vitro
# T2 sequence (Q05823 1-741): T1 sequence (Q05823 1-741)
# [2] = target: porcine RNase L (P-RNase L) (Sus scrofa, UniProt A5H025); assay: FRET based enzyme assay of RNA substrate cleavage, P-RNase L; format: biochemical
# RNase L [3] = settings: cited from earlier work
# RNase L [4] = settings: cited from earlier work; remark: listed apart in the source
smiles,measurement,setting,value
O=c1cc(-c2ccc(O)cc2)oc2c([C@@H]3O[C@H](CO)[C@@H](O)[C@H](O)[C@H]3O)c(O)cc(O)c12 [vitexin],STD-NMR signal (binding to P-RNase L),P-RNase L21-732,directly binds
same,inhibitory activity against RNase L in intact cells (rRNA cleavage),H-RNase L,did not show any inhibitory activity
Cc1cc(C(=O)O)cc(Cl)n1 [RF03759],STD-NMR signal (binding to P-RNase L),P-RNase L21-732,positive
O=c1c(O[C@@H]2O[C@H](CO)[C@H](O)[C@H](O)[C@H]2O)c(-c2ccc(O)c(O)c2)oc2cc(O)cc(O)c12 [hyperoside],STD-NMR binding to RNase L dimer,P-RNase L21-732,positive STD signal
same,STD-NMR binding with ATP/MgCl2,P-RNase L21-732,remained positive
same,STD-NMR binding to monomeric RNase L,P-RNase L21-732,directly interacts
same,suppression of 2-5A induced RNase L dimerization (cross-linking),P-RNase L,did not suppress
same,inhibitory activity against RNase L in intact cells (rRNA cleavage),H-RNase L,did not show any inhibitory activity
same,inhibition of H-RNase L in vitro,[1],inhibited
same,effect of 2-5A concentration on potency against H-RNase L,"[1]; 2-5A 1, 5 and 20 nM",does not seem to have an effect
same,"IC50 against RNase L, in words",[1],single-digit micromolar
same,inhibition of P-RNase L in vitro,[2],inhibited
same,effect of 2-5A concentration on potency against P-RNase L,"[2]; 2-5A 1, 5 and 20 nM",does not seem to have an effect
CCCCOC(=O)c1ccc(O)cc1 [AC40357],STD-NMR signal (binding to P-RNase L),P-RNase L21-732,positive
same,inhibition of H-RNase L in vitro,[1],inhibited
same,"IC50 against RNase L, in words",[1],low millimolar
same,inhibition of P-RNase L in vitro,[2],inhibited only H-RNase L
Oc1ccc(Sc2ccc(O)cc2)cc1 [BTB10184],STD-NMR signal (binding to P-RNase L),P-RNase L21-732,positive
CCN(CC)CCNC(=O)c1c(C)[nH]c(/C=C2\C(=O)Nc3ccc(F)cc32)c1C [sunitinib],"IC50 against RNase L in vitro, in words",RNase L [3],micromolar range
O=C(CCc1ccc(O)cc1)c1c(O)cc(O)cc1O [phloretin],inhibition of H-RNase L in vitro,[1],inhibited
O=c1c(O)c(-c2cc(O)c(O)c(O)c2)oc2cc(O)cc(O)c12 [myricetin],STD-NMR binding to RNase L dimer,P-RNase L21-732,positive STD signal
same,STD-NMR binding with ATP/MgCl2,P-RNase L21-732,remained positive
same,STD-NMR binding to monomeric RNase L,P-RNase L21-732,directly interacts
same,inhibitory activity against RNase L in intact cells (rRNA cleavage),H-RNase L,identical inhibitory activity to that of VAL
same,inhibition of H-RNase L in vitro,[1],inhibited
same,inhibition of P-RNase L in vitro,[2],inhibited
C[S+]([O-])c1sc(Cl)c2c1C(=O)CCC2 (centres unmarked) [KM05073],STD-NMR signal (binding to P-RNase L),P-RNase L21-732,positive
O=c1c(O)c(-c2ccc(O)cc2O)oc2cc(O)cc(O)c12 [morin],inhibition of H-RNase L in vitro,[1],not active
same,inhibition of P-RNase L in vitro,[2],not active
O=C(O)c1ccc(Cl)nc1Cl [AC39661],STD-NMR signal (binding to P-RNase L),P-RNase L21-732,positive
"O=C(O)c1cc(O)c(O)c(O)c1Oc1cc2c(=O)oc3c(O)c(O)cc4c(=O)oc(c1O)c2c34 [VAL, valoneic acid dilactone]","inhibition activity on RNase L in vitro, in words",RNase L [3],nanomolar
same,"EC50 for RNase L in intact cells, in words",RNase L [4],micromolar range
